In ChEMBL document CHEMBL1671864, “First assessment in humans of the safety, tolerability, pharmacokinetics, and ex vivo pharmacodynamic antimalarial activity of the new artemisinin derivative artemisone” (Antimicrob Agents Chemother, 2008):
In brackets after ≈: the same amount, converted by molar mass.

Columns and labels:
[1] = system: Plasma; assay: Cmax in healthy human plasma assessed as metabolite BAY 78-1787 Cmax at 80 mg, po administered as single ascending doses during 10 hrs overnight fasting state; assay type: ADME, organism-based; set-up: dose 80 mg, route oral; details: in vivo
Procedure, shortened: (§1)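 Healthy Caucasian male volunteers, single oral dose of 80 mg as four 20-mg immediate-release tablets, taken with 240 ml water after a 10-h overnight fast. Lithium-heparin venous blood was drawn predose and at 0.25–14 h, and plasma was stored frozen. Metabolites M1/M2/M3 were measured by LC/MS-MS (positive-ion MRM, deuterated internal standard). Noncompartmental analysis, AUC by log-linear trapezoidal rule extrapolated to infinity (Clast/kel), geometric means.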

[2] = system: Plasma; assay: AUC (0 to infinity) in healthy human plasma assessed as metabolite BAY 78-1787 AUC (0 to infinity) at 80 mg, po administered as single ascending doses during 10 hrs overnight fasting state; assay type: ADME, organism-based; set-up: dose 80 mg, time infinity, route oral; details: in vivo; procedure, shortened: as §1
[3] = system: Plasma; assay: Half-life in healthy human plasma assessed as metabolite BAY 78-1787 half-life at 80 mg, po administered as single ascending doses during 10 hrs overnight fasting state; assay type: ADME, organism-based; details: in vivo
Procedure, shortened: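 Healthy Caucasian male volunteers, single oral dose with 240 ml water after a 10-h overnight fast. Heparinised venous blood was drawn predose and at 0.25–14 h. Plasma was stored frozen. Parent drug and metabolites M1–M3 were measured by LC/MS-MS (MRM, deuterated internal standard). Noncompartmental analysis gave Cmax observed, t1/2 = 0.693/kel (terminal regression) and MRT = AUMC/AUC. Values are geometric means.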

[4] = system: Plasma; assay: Ratio of AUC (0 to infinity) for metabolite BAY 78-1787 to AUC (0 to infinity) for compound in healthy human plasma at 40 mg, po administered as single dose for 3 days measured after 1 day; assay type: ADME, organism-based; details: in vivo, 24 h
Procedure, shortened: (§2)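 Healthy Caucasian men (8 active, 4 placebo per dose) dosed with tablets daily for 3 days after 10-h fast. Plasma sampled 0.25–14 h after first and last doses. Parent and metabolites M1–M3 measured by LC/MS-MS (200 µl plasma). Metabolic ratio is metabolite AUC0-∞ divided by parent AUC0-∞ (log-linear trapezoidal, extrapolated by last concentration/kel). First vs third dose compared by paired t test.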

[5] = system: Plasma; assay: Ratio of AUC (0 to infinity) for metabolite BAY 78-1787 to AUC (0 to infinity) for compound in healthy human plasma at 40 mg, po administered as single dose for 3 days measured after 3 days; assay type: ADME, organism-based; details: in vivo, 72 h; procedure, shortened: as §2
[6] = system: Plasma; assay: Ratio of AUC (0 to infinity) for metabolite BAY 78-1787 to AUC (0 to infinity) for compound in healthy human plasma at 80 mg, po administered as single dose for 3 days measured after 1 day; assay type: ADME, organism-based; details: in vivo, 24 h; procedure, shortened: as §2
[7] = system: Plasma; assay: Ratio of AUC (0 to infinity) for metabolite BAY 78-1787 to AUC (0 to infinity) for compound in healthy human plasma at 80 mg, po administered as single dose for 3 days measured after 3 days; assay type: ADME, organism-based; details: in vivo, 72 h; procedure, shortened: as §2
[8] = system: Plasmodium falciparum; assay: Antimalarial activity against Plasmodium falciparum K1 in human plasma assessed as inhibition of hypoxanthine uptake by intraerythrocytic malaria parasites by hypoxanthine incorporation assay; assay type: functional, organism-based
Procedure, shortened: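 K1 or TM90-C2A parasites were sorbitol-synchronized and cultured in RPMI 1640. Drug was diluted in drug-free human serum (0.04–40 ng/ml) or subject plasma was diluted twofold (8–8,192). Parasites were added at 2% hematocrit, 1% parasitemia (>95% rings), and [3H]hypoxanthine uptake was measured over 48 h. IC50 or ID50 came from concentration or dilution-response curves. Equivalent concentration = ID50 × IC50.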

[9] = system: Plasma; assay: Cmax in healthy human plasma assessed as metabolite BAY 78-1787 Cmax at 40 mg, po administered as two 20 mg immediate release tablets daily for 3 days during 10 hrs overnight fasting state measured after 1 day; assay type: ADME, organism-based; set-up: dose 40 mg, route oral; details: in vivo, 24 h
Procedure, shortened: (§3)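 Healthy Caucasian male volunteers took 40 mg (two 20-mg IR tablets) or 80 mg (four tablets) orally once daily for 3 days, with 240 ml water after a 10-h fast. Plasma was sampled predose to 14 h after the first and last doses. M1/M2/M3 were quantified by LC/MS-MS MRM against a D4-labelled internal standard. Cmax was read from observed data and AUC by log-linear trapezoidal rule, noncompartmental, geometric means.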

[10] = system: Plasma; assay: Cmax in healthy human plasma assessed as metabolite BAY 78-1787 Cmax at 40 mg, po administered as two 20 mg immediate release tablets daily for 3 days during 10 hrs overnight fasting state measured after 3 day; assay type: ADME, organism-based; set-up: dose 40 mg, route oral; details: in vivo, 72 h; procedure, shortened: as §3
[11] = system: Plasma; assay: AUC in healthy human plasma assessed as metabolite BAY 78-1787 AUC at 40 mg, po administered as two 20 mg immediate release tablets daily for 3 days during 10 hrs overnight fasting state measured after 1 day; assay type: ADME, organism-based; set-up: dose 40 mg, time < 10 hr, route oral; details: in vivo; procedure, shortened: as §3
[12] = system: Plasma; assay: AUC in healthy human plasma assessed as metabolite BAY 78-1787 AUC at 40 mg, po administered as two 20 mg immediate release tablets daily for 3 days during 10 hrs overnight fasting state measured after 3 day; assay type: ADME, organism-based; set-up: time < 10 hr, dose 40 mg, route oral; details: in vivo; procedure, shortened: as §3
[13] = system: Plasma; assay: Tmax in healthy human plasma assessed as metabolite BAY 78-1787 Tmax at 40 mg, po administered as two 20 mg immediate release tablets daily for 3 days during 10 hrs overnight fasting state measured after 1 day; assay type: ADME, organism-based; details: in vivo, 24 h
Procedure, shortened: (§4)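 Healthy Caucasian men (8 active, 4 placebo per dose) dosed with tablets daily for 3 days after 10-h fast. Lithium-heparin plasma sampled predose and 0.25–14 h after day-1 and day-3 doses, stored frozen. Parent and M1–M3 quantified by LC/MS-MS in positive-ion MRM. Tmax taken directly from observed individual data.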

[14] = system: Plasma; assay: Tmax in healthy human plasma assessed as metabolite BAY 78-1787 Tmax at 40 mg, po administered as two 20 mg immediate release tablets daily for 3 days during 10 hrs overnight fasting state measured after 3 day; assay type: ADME, organism-based; details: in vivo, 72 h; procedure, shortened: as §4
[15] = system: Plasma; assay: Half life in healthy human plasma assessed as metabolite BAY 78-1787 Half life at 40 mg, po administered as two 20 mg immediate release tablets daily for 3 days during 10 hrs overnight fasting state measured after 1 day; assay type: ADME, organism-based; details: in vivo, 24 h
Procedure, shortened: (§5)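 Healthy Caucasian males took tablets once daily for 3 days with 240 ml water after a 10-h fast. Heparinised blood was drawn predose and at 0.25–14 h after the first and last doses. Plasma parent drug and metabolites M1–M3 were measured by LC/MS-MS (MRM, deuterated internal standard). Noncompartmental analysis gave Cmax observed, t1/2 = 0.693/kel and MRT = AUMC/AUC. Values are geometric means.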

[16] = system: Plasma; assay: Half life in healthy human plasma assessed as metabolite BAY 78-1787 Half life at 40 mg, po administered as two 20 mg immediate release tablets daily for 3 days during 10 hrs overnight fasting state measured after 3 day; assay type: ADME, organism-based; details: in vivo, 72 h; procedure, shortened: as §5
[17] = system: Plasma; assay: Cmax in healthy human plasma assessed as metabolite BAY 78-1787 Cmax at 80 mg, po administered as four 20 mg immediate release tablets daily for 3 days during 10 hrs overnight fasting state measured after 1 day; assay type: ADME, organism-based; set-up: dose 80 mg, route oral; details: in vivo; procedure, shortened: as §3
[18] = system: Plasma; assay: Cmax in healthy human plasma assessed as metabolite BAY 78-1787 Cmax at 80 mg, po administered as four 20 mg immediate release tablets daily for 3 days during 10 hrs overnight fasting state measured after 3 day; assay type: ADME, organism-based; set-up: dose 80 mg, route oral; details: in vivo, 72 h; procedure, shortened: as §3
[19] = system: Plasma; assay: AUC in healthy human plasma assessed as metabolite BAY 78-1787 AUC at 80 mg, po administered as four 20 mg immediate release tablets daily for 3 days during 10 hrs overnight fasting state measured after 1 day; assay type: ADME, organism-based; set-up: dose 80 mg, time < 10 hr, route oral; details: in vivo; procedure, shortened: as §3
[20] = system: Plasma; assay: AUC in healthy human plasma assessed as metabolite BAY 78-1787 AUC at 80 mg, po administered as four 20 mg immediate release tablets daily for 3 days during 10 hrs overnight fasting state measured after 3 day; assay type: ADME, organism-based; set-up: dose 80 mg, time < 10 hr, route oral; details: in vivo; procedure, shortened: as §3
[21] = system: Plasma; assay: Tmax in healthy human plasma assessed as metabolite BAY 78-1787 Tmax at 80 mg, po administered as four 20 mg immediate release tablets daily for 3 days during 10 hrs overnight fasting state measured after 1 day; assay type: ADME, organism-based; details: in vivo, 24 h; procedure, shortened: as §4
[22] = system: Plasma; assay: Tmax in healthy human plasma assessed as metabolite BAY 78-1787 Tmax at 80 mg, po administered as four 20 mg immediate release tablets daily for 3 days during 10 hrs overnight fasting state measured after 3 day; assay type: ADME, organism-based; details: in vivo, 72 h; procedure, shortened: as §4
[23] = system: Plasma; assay: Half life in healthy human plasma assessed as metabolite BAY 78-1787 Half life at 80 mg, po administered as four 20 mg immediate release tablets daily for 3 days during 10 hrs overnight fasting state measured after 1 day; assay type: ADME, organism-based; details: in vivo, 24 h; procedure, shortened: as §5
[24] = system: Plasma; assay: Half life in healthy human plasma assessed as metabolite BAY 78-1787 Half life at 80 mg, po administered as four 20 mg immediate release tablets daily for 3 days during 10 hrs overnight fasting state measured after 3 day; assay type: ADME, organism-based; details: in vivo, 72 h; procedure, shortened: as §5

C[C@H]1[C@H](N2C=CS(=O)(=O)CC2)O[C@@H]2O[C@]3(C)CC[C@H]4[C@H](C)CC[C@@H]1[C@@]24OO3
Cmax [1]: 0.1211 µg/mL
AUC [2]: 0.3154 µg·h/mL
t1/2 [3]: 2.78 h
Ratio [4]: 0.63
Ratio [5]: 0.62
Ratio [6]: 0.89
Ratio [7]: 0.79
IC50 [8]: 1.7 ng/mL (≈ 4.26 nM)
Cmax [9]: 0.0517 µg/mL
Cmax [10]: 0.0478 µg/mL
AUC [11]: 0.1126 µg·h/mL
AUC [12]: 0.1123 µg·h/mL
Tmax [13]: 1.75 h
Tmax [14]: 1.75 h
t1/2 [15]: 1.9 h
t1/2 [16]: 1.54 h
Cmax [17]: 0.1126 µg/mL
Cmax [18]: 0.0853 µg/mL
AUC [19]: 0.296 µg·h/mL
AUC [20]: 0.2552 µg·h/mL
Tmax [21]: 2 h
Tmax [22]: 1.5 h
t1/2 [23]: 2.13 h
t1/2 [24]: 1.63 h
